Screens: PubChem BioAssay, Sanford-Burnham Center for Chemical Genomics
Most compounds without a hit are left out; they make up all but 2% or so of the library.
Rpn11 block: inhibitors of human proteasome Rpn11. inhibition, % at 20 µM. hit rate 0.59% among 360,000. human 26S proteasome, Ub4-pepOG fluorescence polarization; 20S core pre-blocked with epoxomicin;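 active = inhibition at 20 µM, scaled to each plate's controls, above about 33%, limit read from the data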
LMPTP inh: LMPTP (human) inhibition; AID 651560; inhibition, % at 20 µM; hit rate 0.22% among 360,000; P24666; recombinant LMPTP-A, OMFP fluorogenic substrate, fluorescence intensity;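 active = compounds that cut the enzyme signal by at least half of the control window in the single-dose screen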;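 note: plate controls were DMSO wells with enzyme plus substrate for no effect and substrate without enzyme for full effect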
Target sequence (P24666 whole entry, looked up): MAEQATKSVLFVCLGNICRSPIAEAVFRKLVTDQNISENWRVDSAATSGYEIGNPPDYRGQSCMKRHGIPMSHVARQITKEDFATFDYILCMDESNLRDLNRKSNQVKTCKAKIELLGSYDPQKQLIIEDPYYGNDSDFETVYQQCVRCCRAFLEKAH
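Assay system: LMPTP-A phosphatase enzyme | Input: 0.625 nM enzyme | Also added: Fluorogenic phosphatase substrate OMFP at 400 µM final | Compound dosing: One test concentration per compound, 20 µM, with 3% DMSO overall | Schedule: 50 min enzyme reaction at room temperature, protected from light | Signal: Fluorescence intensity | Benchmarks: no-enzyme and uninhibited controls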
STEP inh: STEP (human) phosphatase inhibition; P54829; recombinant STEP, OMFP fluorogenic substrate, fluorescence; inhibition, % at 20 µM; hit rate 0.25% among 360,000; AID 588621;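 active = inhibition at 20 µM, scaled per plate between control wells, above about 37%, limit read from the data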;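 note: 0% = DMSO with enzyme and substrate and 100% = substrate only without enzyme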
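Material: STEP (striatal-enriched tyrosine phosphatase) enzyme, cell-free | Medium: 50 mM Bis-Tris pH 6.0 with 2.5 mM DTT and 0.005% Tween 20 | Read-out: Percent inhibition scaled to no-enzyme and uninhibited-enzyme controls, plate-pattern corrected | Signal: Fluorescence read at 480 nm ex / 540 nm em | Times: 20 min reaction, room temperature, in the dark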
DNMT1 inh: DNMT1 (human) enzyme inhibition; hit rate 0.83% among 360,000; inhibition (reported as % activation of signal), % at 10 µM; DNMT1 molecular beacon, Hinp1I cleavage, fluorescence; AID 588458; P26358; in the data active = inhibition above about 50%
Scp1 inh: inhibitors of human Scp-1 phosphatase; inhibition, % at 20 µM; hit rate 0.88% among 340,000; AID 493091; Recombinant Scp1, phosphopeptide, malachite green phosphate absorbance;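 active = inhibition above about 50% at 20 µM, limit read from the data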;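 note: plate controls were DMSO wells with enzyme for no effect and wells lacking enzyme for full effect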
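Material – SCP-1 phosphatase catalytic domain, residues 76-261 · Buffer or medium – Acidic Tris acetate buffer with magnesium and detergent · Also added – Phospho 17-mer peptide substrate · Compound – single 20 µM dose, 1% DMSO · Times – 45 min room-temperature reaction, 5 min colour, 30 min stabiliser · Technique – Phosphate-binding colour reagent, absorbance read at 630 nm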
Scp-1 conf: Scp-1 (human) inhibition, single-dose confirmed; shares compounds with Scp1 inh; recombinant SCP-1 catalytic domain, phosphate release, malachite green absorbance; inhibition, % at 20 µM; hit rate 61% among 2,500;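 note: plate controls were DMSO with enzyme for no effect and buffer wells lacking enzyme for full effect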
Scp-1 MG ctr: colorimetric interference in Scp-1 counter-screen; shares compounds with Scp1 inh; AID 540313; 2,500 tested, under 10 active; apparent inhibition (interference), % at 20 µM; Colorimetric interference counterscreen, malachite green absorbance 630 nm;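 note: compounds added after enzyme reaction finished so only phosphate colour detection is probed; plate controls were DMSO wells with completed Scp-1 reaction for no effect and substrate wells lacking enzyme for full effect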
Scp1 DSF: binds human Scp-1, shifting its melting temperature; shares compounds with Scp1 inh; Recombinant SCP1, Sypro Orange thermal shift Tm; thermal shift relative to vanadate control, % at 40 µM; hit rate 25% among 1,500; AID 540329;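 active = substances whose mean melting-temperature shift, as a percentage of the reference inhibitor's shift, reaches about 5.3%, limit read from the data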;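 note: 0% = Tm of DMSO wells and 100% = Tm with sodium orthovanadate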
DNMT1 confirm: confirmation of human DNMT1 inhibitors | shares compounds with DNMT1 inh | hit rate 8% among 2,300 | inhibition, % at 10 µM | DNMT1 molecular beacon HinP1I cleavage, fluorescence | AID 602385;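 active = average inhibition of at least 30% in the single-concentration confirmation test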
Beacon interf: counter-screen for DNMT1 inhibitors: spectral interference. shares compounds with DNMT1 inh. DNMT1 molecular beacon spectral interference counterscreen, fluorescence 485/520. activation (fluorescence interference), % at 10 µM. hit rate 1% among 2,300;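 active = activation of at least 30% at 10 µM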;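 note: DNMT1 catalytic domain with a HinP1I cleavage step and a FAM/dabcyl DNA beacon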
Rpn11 confirm: confirmation of human proteasome Rpn11 inhibitors; shares compounds with Rpn11 block; purified human 26S proteasome, Ub4-pepOG fluorescence polarization; proteasome pretreated with epoxomicin; inhibition, % at 20 µM; hit rate 29% among 1,900; AID 602318; in the data active = inhibition above about 40%
MMP-2 inh: MMP-2 (human) inhibition counter-screen; shares compounds with Rpn11 block; inhibition, % at 20 µM; recombinant MMP-2, FRET peptide cleavage fluorescence; hit rate 4% among 1,900; in the data active = inhibition above about 40%;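 note: human MMP-2 activated beforehand with APMA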
Thrombin inh: thrombin (bovine) inhibition counter-screen; shares compounds with Rpn11 block; AID 602333; hit rate 13% among 1,900; inhibition, % at 20 µM; bovine thrombin cleavage of Ub4-pepOG, fluorescence polarization;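 active = mean inhibition at least 40% at 20 µM, or signal 3 deviations below plate average, so some actives read negative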;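 note: plate controls were thrombin with DMSO for no effect and buffer wells lacking thrombin for full effect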
Target sequence (P00735 whole entry, looked up): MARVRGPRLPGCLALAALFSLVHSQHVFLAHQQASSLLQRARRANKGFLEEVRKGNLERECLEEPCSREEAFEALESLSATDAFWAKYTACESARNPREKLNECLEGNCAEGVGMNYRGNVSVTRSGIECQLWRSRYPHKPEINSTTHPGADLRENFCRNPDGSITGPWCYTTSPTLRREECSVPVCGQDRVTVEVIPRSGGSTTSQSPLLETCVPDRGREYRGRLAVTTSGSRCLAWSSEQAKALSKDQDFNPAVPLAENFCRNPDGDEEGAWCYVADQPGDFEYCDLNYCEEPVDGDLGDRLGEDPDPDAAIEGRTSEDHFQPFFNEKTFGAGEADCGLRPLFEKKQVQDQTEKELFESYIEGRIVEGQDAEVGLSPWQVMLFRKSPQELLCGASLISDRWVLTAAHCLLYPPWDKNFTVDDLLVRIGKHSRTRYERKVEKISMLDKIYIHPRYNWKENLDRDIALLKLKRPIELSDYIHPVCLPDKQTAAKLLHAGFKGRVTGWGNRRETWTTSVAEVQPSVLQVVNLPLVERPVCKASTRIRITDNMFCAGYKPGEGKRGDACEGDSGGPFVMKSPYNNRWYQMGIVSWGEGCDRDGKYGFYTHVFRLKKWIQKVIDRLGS
STEP inh conf: STEP (human) phosphatase inhibition, single concentration confirmation | shares compounds with STEP inh | inhibition, % at 20 µM | hit rate 32% among 520 | recombinant STEP, OMFP fluorogenic substrate, fluorescence; call rule not given here;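 note: 0% = enzyme with substrate plus DMSO and 100% = substrate without enzyme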
* = called active by the depositor; x = not tested or not shown; + = active, no number.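 Rule for the calls, unless noted: active = inhibition of at least 30% at 20 µM; inactive = the rest.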

SMILES | Rpn11 block | LMPTP inh | STEP inh | DNMT1 inh | Scp1 inh | Scp-1 conf | Scp-1 MG ctr | Scp1 DSF | STEP inh conf | others
C[C@@H]1CN([C@H](C)CO)C(=O)CCCn2nncc2CO[C@H]1CN(C)Cc1ccc2c(c1)OCO2 | -2 | -2 | -2 | 4 | x | x | x | x | x
CCc1ccc(N=C2NC(=O)/C(=C/c3ccc(OCC(=O)O)cc3)S2)cc1 | 2 | 1 | 41* | 5 | 74* | 42* | -13 | -5 | 71*
O=C(O)c1ccc(Nc2nc(-c3ccc([N+](=O)[O-])cc3)nc3ccccc23)cc1 | -2 | 63* | 89* | -4 | 82* | 57* | -10 | 9.2* | 15
O=C(Nc1cccc(-c2nc3ncccc3o2)c1)c1sc2cc(Cl)ccc2c1Cl | + | 51* | 90* | 16 | 95* | 57* | -12 | -12 | 0
O=C(N1CCCCC1)N1CCN(S(=O)(=O)c2ccccc2)CC1 | -1 | 0 | -1 | -1 | -1 | x | x | x | x
NC(=O)NC(=O)COC(=O)c1ccc(OC(F)(F)F)cc1 | -2 | 0 | 0 | 2 | 1 | x | x | x | x
CCOC(=O)c1c(/N=C/N(C)C)sc(C)c1C | 8 | 0 | 2 | 3 | 6 | x | x | x | x
C=CCNC(=O)c1ccc(Cn2c(=S)[nH]c3cc4c(cc3c2=O)OCO4)cc1 | 148* | 49 | 47* | 1 | 86* | 58* | -18 | -22 | 6 | Rpn11 confirm=154*;MMP-2 inh=41*;Thrombin inh=-18
O=C1NC(=S)N(C(=O)c2ccc(F)cc2)/C1=C/c1cccnc1 | 9 | 18 | 43* | 4 | 95* | 56* | -17 | 3 | 14
O=S1(=O)CC(N2CCC(Cc3ccccc3)CC2)CN1C1CCCC1 (stereo unspecified) | -2 | 0 | 4 | -1 | x | x | x | x | x
COc1ccc(C2=NN(C(=O)CCCC(=O)O)C(c3cn(-c4ccccc4)nc3-c3ccccc3)C2)cc1 (stereo unspecified) | 2 | 39 | 70* | 2 | 97* | 86* | -9 | -35 | 14
O=c1oc(-c2cccs2)nc2sc3c(c12)CCCC3 | 1 | 0 | 0 | 8 | -2 | x | x | x | x
Cc1ccc(NC(=O)CSc2ccccc2NC(=O)c2ccccc2)cc1Cl | 2 | 2 | -1 | 21 | -7 | x | x | x | x
O=C(O)c1ccc2c(c1)C(=O)N(c1ccc([N+](=O)[O-])cn1)C2=O | 2 | 0 | 2 | 0 | -7 | x | x | x | x
O=C(COc1ccc([N+](=O)[O-])cc1)Nc1nnc(-c2cccnc2)s1 | 4 | 47 | 66* | 20 | 75* | 76* | -5 | 6.9* | 75*
Cc1c(CCC(=O)O)c(=O)oc2c(C)c(OCc3cc4c(cc3Cl)OCO4)ccc12 | 5 | 77* | 94* | 2 | 59* | 39* | -21 | -36 | 51*
CNS(=O)(=O)c1ccc(CNC[C@H]2O[C@@H](n3cnc4c(=O)[nH]c(N)nc43)[C@H](O)[C@@H]2O)cc1 | 5 | 0 | -1 | 2 | x | x | x | x | x
CCOc1cc(/C=N/N=C2/NC(=O)C(CC(=O)O)S2)ccc1OCc1ccc(Cl)cc1Cl (stereo unspecified) | 5 | 84* | 64* | 8 | 75* | 65* | -16 | -2 | 13*
Cn1c(=O)c2cc(NC(=O)NCc3ccccc3)ccc2n1C/C=C/c1ccccc1 | 8 | 0 | 2 | -5 | x | x | x | x | x
Cc1csc2nc(NC(=O)c3ccccc3)sc(=O)c12 | 26 | 57* | 79* | 24 | 87* | 70* | -15 | -8 | 16
Cc1ccc(NC(=O)CC2C(=O)NCCN2C(=O)c2ccc(F)cc2)cc1 (stereo unspecified) | -12 | -1 | -2 | 1 | -4 | -3 | -11 | x | x
COc1ccc(NC(=O)COc2cccc3c2CCN(C)C3=O)c(OC)c1 | -11 | -1 | -2 | -2 | -5 | x | x | x | x
O=C(O)CC/C(=N\Nc1ccc(S(=O)(=O)N2CCCC2)cc1[N+](=O)[O-])c1cccs1 | 3 | 6 | 97* | -6 | 63* | 57* | -4 | 16* | 83*
CCCCCn1c(N)c(-c2nc3ccccc3o2)c2c([N+](=O)[O-])nn(C)c(=O)c21 | 7 | 83* | 97* | 92* | 99* | 73* | 1 | 5.4* | 40* | DNMT1 confirm=0;Beacon interf=0
O=C1N=c2ccccc2=C1c1sc(NS(=O)(=O)c2ccccc2)nc1O | -1 | 5 | 12 | 1 | 3 | x | x | x | x
O=C(/C=C/c1ccccc1Cl)Nc1ccc2c(c1)C(=O)NC2=O | 54* | 71* | 95* | 65* | 101* | 85* | -11 | 6.8* | 19 | DNMT1 confirm=6;Beacon interf=3;Rpn11 confirm=57*;MMP-2 inh=22;Thrombin inh=-24
Cc1ccc(-c2nc(NC(=O)CSc3cc(C)c4ccccc4n3)ns2)cc1 | + | 66* | 70* | 90* | 106* | 84* | -9 | 1 | 50* | DNMT1 confirm=3;Beacon interf=-4;Rpn11 confirm=-1;MMP-2 inh=-6;Thrombin inh=27
Cc1c(CC(=O)O)c(=O)oc2c(C)c(OCc3ccccc3Br)ccc12 | 4 | 49 | 98* | 2 | 91* | 62* | -14 | -62 | 65*
